SIRT5 block: SIRT5 desuccinylase inhibitors, primary screen, biochemical, fluorescence imaging, single point, set 5; AID 652115, 2013; inhibition, % at 15 µM; NAD-dependent protein deacylase sirtuin-5, mitochondrial (Homo sapiens), Q9NXA8; Purified SirT5, succinyl-peptide AMC, trypsin-coupled fluorescence; actives 1.1% (n = 330,000); in the data active = inhibition above about 15%; inconclusive = no clear call, values can overlap the other calls
CAL PDZ FP-1: CAL PDZ peptide-binding inhibitors, primary screen, biochemical, fluorescence polarization, Cer-tagged CAL PDZ, HTS | Golgi-associated PDZ and coiled-coil motif-containing protein (Homo sapiens), Q9HD26 | purified CAL PDZ, TMR-peptide fluorescence polarization, 1 h | inhibition, % at 20 µM | actives 0.02% (n = 330,000);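 active = highest replicate inhibition of at least 40%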;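 also: plate controls were DMSO neutral control wells for no effect and unlabeled competitor peptide control wells for full effect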
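Material: tagged CAL PDZ protein CerCALP, purified; buffer or medium: sodium phosphate/NaCl buffer pH 7.4 with TCEP, IgG, Thesit; also added: fluorescent TMR peptide probe; schedule: 1 h incubation at room temperature before polarization reading; technique: fluorescence polarization from S- and P-plane intensities, G-factor corrected; control set: unlabelled peptide and DMSO controls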
ERAP1 HTS inh: human ERAP1 aminopeptidase inhibitors, primary screen, biochemical, single point, plate reader | actives 0.15% (n = 340,000) | recombinant ERAP1, Leu-AMC fluorescence, 60 min | AID 652197, 2013 | inhibition, % at 10.7 µM;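 active = mean replicate inhibition of at least 30%, or all replicates individually reaching that 30% level; inactive = mean below 30% and not every replicate reaching it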;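 also: 0% = neutral control wells and 100% = L-leucinethiol positive control wells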
Target sequence (Q9NZ08 whole entry, looked up): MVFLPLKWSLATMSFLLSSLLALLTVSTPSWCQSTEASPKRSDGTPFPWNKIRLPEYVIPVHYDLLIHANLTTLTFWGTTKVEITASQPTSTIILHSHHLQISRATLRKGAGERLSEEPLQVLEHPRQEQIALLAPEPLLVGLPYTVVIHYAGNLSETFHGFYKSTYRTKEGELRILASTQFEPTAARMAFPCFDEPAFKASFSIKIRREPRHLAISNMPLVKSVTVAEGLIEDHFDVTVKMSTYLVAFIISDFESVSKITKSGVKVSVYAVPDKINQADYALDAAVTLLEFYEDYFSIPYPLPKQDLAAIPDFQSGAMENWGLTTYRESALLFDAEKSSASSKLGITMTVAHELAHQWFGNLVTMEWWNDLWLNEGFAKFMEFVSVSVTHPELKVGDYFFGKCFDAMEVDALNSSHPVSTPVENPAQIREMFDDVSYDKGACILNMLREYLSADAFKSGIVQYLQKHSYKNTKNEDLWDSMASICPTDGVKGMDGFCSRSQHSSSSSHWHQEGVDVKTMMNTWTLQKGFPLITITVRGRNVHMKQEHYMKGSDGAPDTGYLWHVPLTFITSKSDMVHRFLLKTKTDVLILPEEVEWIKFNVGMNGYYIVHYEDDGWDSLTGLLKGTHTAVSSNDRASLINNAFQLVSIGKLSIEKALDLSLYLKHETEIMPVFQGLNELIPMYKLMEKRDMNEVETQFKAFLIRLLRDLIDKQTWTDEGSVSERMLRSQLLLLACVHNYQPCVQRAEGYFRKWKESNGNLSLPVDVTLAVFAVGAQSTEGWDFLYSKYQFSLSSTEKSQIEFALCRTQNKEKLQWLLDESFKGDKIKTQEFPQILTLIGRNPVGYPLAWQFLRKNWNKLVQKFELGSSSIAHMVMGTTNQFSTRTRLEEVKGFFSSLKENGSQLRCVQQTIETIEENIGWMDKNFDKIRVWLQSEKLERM
CAL PDZ FP-2: untagged CAL PDZ binding inhibitors, primary screen, biochemical, fluorescence polarization, HTS; Golgi-associated PDZ and coiled-coil motif-containing protein (Homo sapiens), Q9HD26; purified CAL PDZ, TMR-peptide fluorescence polarization, 1 h; inhibition, % at 24.9 µM; actives 0.92% (n = 300,000); AID 602252, 2012;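 active = mean inhibition of at least 30% with at least half of replicates also reaching 30%; inconclusive = no clear call, values can overlap the other calls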;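 also: 0% = DMSO neutral control and 100% = excess unlabeled competitor peptide PRC23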
DENV2 CPE: inhibitors of DENV2 cytopathic effect, primary screen, cell-based, plate reader, single concentration; DENV2-infected cells, cytopathic effect rescue; CPE inhibition, % at 9.99 µM; actives 1.7% (n = 350,000); AID 651640, 2012; in the data active = CPE inhibition above about 20%, passing the limit was not always enough; inconclusive = no clear call, values can overlap the other calls; tested in BHK-21 cells;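 also: 0% = median of neutral control wells and 100% = median of positive control wells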
S100A4 MyoIIA: inhibitors of S100A4-myosin IIA peptide binding, primary screen, biochemical, fluorescence polarization, TAMRA-MyoIIA peptide; AID 652163, 2013; Protein S100-A4 (Homo sapiens), P26447; inhibition, % at 10.7 µM; actives 0.14% (n = 360,000);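 active = mean inhibition of at least 70% across replicates, with every replicate also reaching that level; inconclusive = mean inhibition reaches 70% but some replicates fall short; inactive = mean inhibition below 70%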
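Material: S100A4 monomer protein | Medium: HEPES pH 7.2 with CaCl2, KCl, NaCl, DTT, Triton | Reagent: Labelled myosin peptide probe, 5 nM | Doses: One dose per compound | Times: 5 min incubation before reading | Benchmarks: Neutral control DMSO, positive control TFP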
Active calls of the source: *; u = inconclusive; x = no result given; + = active, no number; ! = a repeat was not active. In the library only some 2.9% were active in any assay of this set; here they are far more common.

SMILES | SIRT5 block | CAL PDZ FP-1 | ERAP1 HTS inh | CAL PDZ FP-2 | DENV2 CPE | S100A4 MyoIIA
C[C@@H]1CN([C@@H](C)CO)C(=O)c2c(c3ccccc3n2C)-c2ccccc2CO[C@H]1CN(C)Cc1cccc(O)c1 | 0 | x | 2 | x | 25* | 14
COc1cccc(C2NC(=S)NC(C)=C2C(C)=O)c1 (centres undefined) | 2 | x | 5 | x | 57* | 0
C[C@H]1CN([C@@H](C)CO)C(=O)c2cc(NS(C)(=O)=O)ccc2O[C@H]1CN(C)S(=O)(=O)c1cccs1 | -6 | x | 0 | x | 1 | -2
Cc1cccc(C)c1NC(=S)NC(C)CCc1ccccc1 (centres undefined) | -3 | -1 | 2 | x | 47* | 3
O=C1CCN(CCc2ccccc2)CCN1[C@H](COc1ccccc1)c1ccccc1 | x | 0 | x | -4 | 99* | 5
C/C=C/c1ccc([C@H]2[C@H]3CN(S(=O)(=O)c4cccc(F)c4)CC(=O)N3[C@H]2CO)cc1 | 2 | x | 0 | x | 30* | 20
COc1ccccc1-c1ccc([C@H]2[C@@H](CO)N(C(=O)C3CCCC3)[C@H]2C#N)cc1 | -3 | x | -4 | x | 36* | 1
Cc1cc(N(C)C(=O)c2ccc3c(c2)S(=O)(=O)c2cc(Cl)ccc2C3=O)c(C(F)(F)F)o1 | x | 0 | x | 2 | 49* | 0
Cc1ccc(S(=O)(=O)Nc2ccc3c(c2)C(=O)N([C@@H](C)CO)C[C@@H](C)[C@@H](CN(C)S(=O)(=O)c2cn(C)cn2)OCCCC[C@@H](C)O3)cc1 | 5 | x | -6 | x | 5 | 133*
COc1ccc(/C=C/CN2CCCC(CO)(Cc3cccc(Cl)c3)C2)cc1 (centres undefined) | -1 | -2 | 11 | 54* | -7 | -30
C[C@@H]1CN([C@@H](C)CO)C(=O)c2cccc(NC(=O)c3nc4ccccc4s3)c2O[C@@H]1CN(C)C(=O)Nc1ccc(F)cc1 | 3 | x | 1 | x | -8 | 17
O=C(NCc1nc2ccccc2[nH]1)C1=C[C@H](c2ccc(C(F)(F)F)cc2)C[C@H](OCCCCO)O1 | -1 | 0 | -2 | -6 | 21* | 2
CC(=O)N(C)C[C@@H]1Oc2ncc(-c3ccc(F)cc3)cc2C(=O)N([C@H](C)CO)C[C@H]1C | -6 | x | 1 | x | 59* | 15
Cc1ccc(NC(=S)NC(C)CCc2ccccc2)cc1C (centres undefined) | x | -1 | -1 | -1 | 17 | -12
Cc1noc(C)c1S(=O)(=O)Nc1cccc2c1O[C@@H](CN(C)S(=O)(=O)c1ccccc1)[C@@H](C)CN([C@H](C)CO)C2=O | -4 | x | -6 | x | 11 | -23
CC(C)NC(=O)Nc1ccc2c(c1)C(=O)N([C@H](C)CO)C[C@@H](C)[C@H](CN(C)S(=O)(=O)c1ccc(F)cc1)O2 | -2 | x | -5 | x | 3 | 1
C[C@H]1CN([C@@H](C)CO)S(=O)(=O)c2ccc(Br)cc2O[C@H]1CN(C)C(=O)CN(C)C | -1 | x | 1 | x | 38*! | -4
COc1ccc(NC(=O)N(C)C[C@@H]2Oc3ccc(NC(=O)Nc4ccc(F)cc4)cc3C(=O)N([C@H](C)CO)C[C@@H]2C)cc1 | 4 | x | -1 | x | -2 | 1
OC[C@H]1[C@@H](c2ccc(C3=CCCC3)cc2)[C@H]2CN(CCC(F)(F)F)CCCCN21 | 7 | x | 3 | x | 4 | -7
CC1(C)OC(=O)C2=C(C[C@@H](C3CCCCC3)O[C@H]2c2ccc(F)cc2)O1 | -3 | x | -4 | x | 55* | -2
Cc1ccc(NS(=O)(=O)c2c(C(=O)N3CCOCC3)c(C)n(C)c2C)cc1 | 3 | -1 | 2 | -4 | -4 | -1
CC(C)C[C@@H](COc1ccccc1)N1CCN(Cc2ccccc2)CCC1=O | x | -1 | x | -2 | 28* | 0
CO[C@H]1CN(C)C(=O)c2cc(NC(=O)C3CCCCC3)ccc2OC[C@@H](C)N(Cc2cccnc2)C[C@@H]1C | -1 | x | 1 | x | -3 | 4
C[C@@H]1CN([C@@H](C)CO)C(=O)Cc2cc(NC(=O)Cc3ccccc3)ccc2O[C@H]1CN(C)C(=O)Nc1cccc2ccccc12 | 5 | x | -2 | x | 43* | 1
O=C(Nc1ccccc1F)N[C@@H]1CC[C@@H](CCNC(=O)C2CCCC2)O[C@@H]1CO | 3 | x | 0 | x | 5 | -10
SMILES | SIRT5 block | CAL PDZ FP-1 | ERAP1 HTS inh | CAL PDZ FP-2 | DENV2 CPE | S100A4 MyoIIA
O=C(Nc1ccc2c(c1)[C@H]1C[C@H](CC(=O)N3CCOCC3)O[C@H](CO)[C@H]1O2)NC1CCCCC1 | 0 | x | -1 | x | 3 | 1
CCc1csc(N2[C@H](C#N)[C@H](c3ccccc3C3=CCCC3)[C@H]2CO)n1 | -1 | x | 0 | x | u | 4
CCCNC(=O)C[C@H]1CC[C@@H]2[C@H](COc3ccc(NC(=O)Cc4cccs4)cc3C(=O)N2C)O1 | x | x | x | x | 8 | x
C[C@H]1CCCCO[C@@H](CN(C)Cc2ccc(C(F)(F)F)cc2)[C@@H](C)CN([C@@H](C)CO)C(=O)c2cc(NC(=O)C3CCCCC3)ccc2O1 | x | x | x | x | 12 | x
C[C@H]1CCCCO[C@H](CN(C)Cc2ccc(Cl)c(Cl)c2)[C@@H](C)CN([C@@H](C)CO)C(=O)c2cc(NC(=O)CCC(F)(F)F)ccc2O1 | 15* | x | -1 | x | 2 | -1
CSCCC(N=C1NS(=O)(=O)c2ccccc21)C(=O)NCCc1ccccc1 (centres undefined) | 2 | -3 | -1 | -1 | 58* | 14
C[C@@H]1CN([C@@H](C)CO)C(=O)c2cc(NC(=O)c3ccncc3)ccc2O[C@@H](C)CCCCO[C@@H]1CN(C)S(=O)(=O)c1cn(C)cn1 | 3 | x | 4 | x | 3 | 16
C[C@@H]1CN([C@@H](C)CO)C(=O)Cc2cc(NS(=O)(=O)c3cccs3)ccc2O[C@@H]1CN(C)Cc1ccc(-c2ccccc2)cc1 | -7 | x | 0 | x | 44* | -4
O=C(N[C@H]1CC[C@H](CCNS(=O)(=O)c2ccc(F)cc2)O[C@@H]1CO)C1CCOCC1 | -1 | x | -4 | x | 5 | -3
C[C@H](CO)N1C[C@H](C)[C@H](CN(C)Cc2ccc(Oc3ccccc3)cc2)Oc2ccc(NC(=O)Cc3ccccc3)cc2C1=O | 43* | x | 0 | x | -4 | -11
O=C(C[C@@H]1C=C[C@@H](NS(=O)(=O)c2cccc(F)c2)[C@@H](CO)O1)NCc1ccc2c(c1)OCO2 | 4 | x | 1 | x | -7 | 83*
